Experimental data published in PMC5182512 (Phytochemistry, 2014).

Molecular target: CrSMT (Chlamydomonas reinhardtii, UniProt A8IJ34)
Assay: [methyl-3H3]SAM radiometric assay, initial velocity, Lineweaver-Burk
Format: biochemical
Settings: E. coli lysate; 100 μM SAM (saturating), phosphate buffer pH 7.5
Outline: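 Recombinant 384-aa CrSMT expressed in E. coli BL21(DE3), IPTG-induced (0.4 mM, 2 h, 30 °C), French-press lysate in 20 mM phosphate, 5% glycerol, pH 7.5. Lysate (1–2 mg total protein) incubated 45 min with sterol acceptor 5–150 μM plus [methyl-3H3]SAM (0.6 μCi). Methanolic KOH saponification, hexane extraction of non-saponifiable lipids. Sterol-free background 500–1000 dpm. Lineweaver–Burk analysis.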

| Km | Structure (SMILES) |
| --- | --- |
| 24 µM | CC(C)=CCC[C@@H](C)[C@H]1CC[C@@]2(C)C3=C(CC[C@]12C)[C@@]1(C)CC[C@H](O)C(C)(C)[C@@H]1CC3 [compound 1, Lanosterol] |
| 22 µM | CC(C)=CCC[C@@H](C)[C@H]1CC[C@H]2C3=C(CC[C@]12C)[C@@]1(C)CC[C@H](O)C[C@@H]1CC3 [compound 9, Zymosterol] |
